In ChEMBL document CHEMBL1687785, “ampG gene of Pseudomonas aeruginosa and its role in β-lactamase expression” (2010):
In brackets after ≈: the same amount, converted by molar mass.

Experiments:
Assay type in all cases: functional
Pseudomonas aeruginosa [1] = experiment: Antimicrobial activity against ampD, ampDh2, ampDh3 and ampG deficient Pseudomonas aeruginosa PAO1 harboring pZY0901 conferring resistance to gentamycin after 16 to 20 hrs by broth microdilution method in presence of 120 uM carbonyl cyanide m-chlorophenyl-hydrazone
Method in brief: (§1)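 CLSI broth microdilution in Mueller-Hinton broth with serial antibiotic dilutions. CCCP was added from a 10 mM DMSO stock to 120 μM final, then the bacterial culture was added as inoculum (about 10^4 cells from OD600 0.5 starter cultures). MIC was the lowest concentration preventing growth after 16 to 20 h at 37°C, run in triplicate.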

Pseudomonas aeruginosa [2] = experiment: Antimicrobial activity against ampG deficient Pseudomonas aeruginosa PAK harboring pUCP24 conferring resistance to gentamycin after 16 to 20 hrs by broth microdilution method in presence of 120 uM carbonyl cyanide m-chlorophenyl-hydrazone; method in brief: as §1
Pseudomonas aeruginosa [3] = experiment: Antimicrobial activity against ampG deficient Pseudomonas aeruginosa PAO1 harboring pZY0901 conferring resistance to gentamycin after 16 to 20 hrs by broth microdilution method
Method in brief: (§2)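 CLSI broth microdilution in Mueller-Hinton broth, serial 2-fold antibiotic dilutions. Inoculum about 10^4 cells per well, taken from starter cultures grown to OD600 0.5. MIC was the lowest antibiotic concentration preventing growth after 16 to 20 h at 37°C. Each MIC was determined in triplicate.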

Pseudomonas aeruginosa [4] = experiment: Antimicrobial activity against ampG deficient Pseudomonas aeruginosa PAO1 harboring pZY0901 conferring resistance to gentamycin after 16 to 20 hrs by broth microdilution method in presence of 120 uM carbonyl cyanide m-chlorophenyl-hydrazone; method in brief: as §1
Pseudomonas aeruginosa [5] = experiment: Antimicrobial activity against ampG deficient Pseudomonas aeruginosa PAO1 harboring pZY0908 conferring resistance to gentamycin after 16 to 20 hrs by broth microdilution method; method in brief: as §2
Pseudomonas aeruginosa [6] = experiment: Antimicrobial activity against ampD, ampDh2, ampDh3 and ampG deficient Pseudomonas aeruginosa PAO1 harboring pUCP24 conferring resistance to gentamycin after 16 to 20 hrs by broth microdilution method; method in brief: as §2
Pseudomonas aeruginosa [7] = experiment: Antimicrobial activity against ampG deficient Pseudomonas aeruginosa PAK harboring pZY0901 conferring resistance to gentamycin after 16 to 20 hrs by broth microdilution method in presence of 120 uM carbonyl cyanide m-chlorophenyl-hydrazone; method in brief: as §1
Pseudomonas aeruginosa [8] = experiment: Antimicrobial activity against ampD, ampDh2, ampDh3 and ampG deficient Pseudomonas aeruginosa PAO1 after 16 to 20 hrs by broth microdilution method in presence of 120 uM carbonyl cyanide m-chlorophenyl-hydrazone; method in brief: as §1
Pseudomonas aeruginosa [9] = experiment: Antimicrobial activity against ampD, ampDh2, ampDh3 and ampG deficient Pseudomonas aeruginosa PAO1 harboring pZY0901 conferring resistance to gentamycin after 16 to 20 hrs by broth microdilution method; method in brief: as §2
Pseudomonas aeruginosa [10] = experiment: Antimicrobial activity against ampG deficient Pseudomonas aeruginosa PAK harboring pZY0901 conferring resistance to gentamycin after 16 to 20 hrs by broth microdilution method; method in brief: as §2
Pseudomonas aeruginosa [11] = experiment: Antimicrobial activity against ampGh1 deficient Pseudomonas aeruginosa PAO1 after 16 to 20 hrs by broth microdilution method in presence of 120 uM carbonyl cyanide m-chlorophenyl-hydrazone
Method in brief: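 Serial 2-fold dilutions of β-lactam in Mueller-Hinton broth with CCCP added from a 10 mM DMSO stock to 120 μM final; inoculum about 10^4 cells from cultures grown to OD600 0.5; MIC taken as lowest concentration preventing growth after 16 to 20 h at 37°C; triplicate.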

Pseudomonas aeruginosa [12] = experiment: Antimicrobial activity against ampD, ampDh2, ampDh3 deficient Pseudomonas aeruginosa PAO1 after 16 to 20 hrs by broth microdilution method in presence of 120 uM carbonyl cyanide m-chlorophenyl-hydrazone; method in brief: as §1
Pseudomonas aeruginosa [13] = experiment: Antimicrobial activity against ampGh1 deficient Pseudomonas aeruginosa PAK after 16 to 20 hrs by broth microdilution method in presence of 120 uM carbonyl cyanide m-chlorophenyl-hydrazone; method in brief: as §1
Pseudomonas aeruginosa [14] = experiment: Antimicrobial activity against ampG deficient Pseudomonas aeruginosa PAK harboring pUCP24 conferring resistance to gentamycin after 16 to 20 hrs by broth microdilution method; method in brief: as §2
Pseudomonas aeruginosa [15] = experiment: Antimicrobial activity against ampD, […], ampDh2 deficient Pseudomonas aeruginosa PAO1 after 16 to 20 hrs by broth microdilution method; method in brief: as §2
Pseudomonas aeruginosa [16] = experiment: Antimicrobial activity against Pseudomonas aeruginosa PAO1 after 16 to 20 hrs by broth microdilution method
Method in brief: (§3)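 CLSI broth microdilution: 2-fold serial antibiotic dilutions in Mueller-Hinton broth, inoculated with about 10^4 cells per 100 μl from starter cultures grown to OD600 0.5. MIC is the lowest concentration preventing growth after 16-20 h at 37°C. Triplicate.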

Pseudomonas aeruginosa [17] = experiment: Antimicrobial activity against ampGh1 deficient Pseudomonas aeruginosa PAK after 16 to 20 hrs by broth microdilution method; method in brief: as §2
Pseudomonas aeruginosa [18] = experiment: Antimicrobial activity against ampG deficient Pseudomonas aeruginosa PAK after 16 to 20 hrs by broth microdilution method; method in brief: as §2
Pseudomonas aeruginosa [19] = experiment: Antimicrobial activity against ampD, ampDh2, ampDh3 and ampGh1 deficient Pseudomonas aeruginosa PAO1 after 16 to 20 hrs by broth microdilution method in presence of 120 uM carbonyl cyanide m-chlorophenyl-hydrazone; method in brief: as §1
Pseudomonas aeruginosa [20] = experiment: Antimicrobial activity against ampG, ampGh1 deficient Pseudomonas aeruginosa PAO1 after 16 to 20 hrs by broth microdilution method in presence of 120 uM carbonyl cyanide m-chlorophenyl-hydrazone; method in brief: as §1
Pseudomonas aeruginosa [21] = experiment: Antimicrobial activity against ampG deficient Pseudomonas aeruginosa PAO1 harboring pUCP24 conferring resistance to gentamycin after 16 to 20 hrs by broth microdilution method in presence of 120 uM carbonyl cyanide m-chlorophenyl-hydrazone; method in brief: as §1
Pseudomonas aeruginosa [22] = experiment: Antimicrobial activity against Pseudomonas aeruginosa PAK after 16 to 20 hrs by broth microdilution method; method in brief: as §3
Escherichia coli [23] = experiment: Antimicrobial activity against tetracycline resistant Escherichia coli SNO301-1 harboring pEC1C carrying ampC, ampR from Enterobacter cloacae after 16 to 20 hrs by broth microdilution method
Method in brief: (§4)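 CLSI broth microdilution: serial 2-fold β-lactam dilutions in Mueller-Hinton broth, inoculum about 10^4 cells from starter cultures at OD600 0.5; MIC read as lowest concentration preventing growth after 16 to 20 h at 37°C; triplicate determinations.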

Pseudomonas aeruginosa [24] = experiment: Antimicrobial activity against ampG deficient Pseudomonas aeruginosa PAO1 after 16 to 20 hrs by broth microdilution method; method in brief: as §2
Pseudomonas aeruginosa [25] = experiment: Antimicrobial activity against ampGh1 deficient Pseudomonas aeruginosa PAO1 after 16 to 20 hrs by broth microdilution method; method in brief: as §2
Pseudomonas aeruginosa [26] = experiment: Antimicrobial activity against Pseudomonas aeruginosa PAK after 16 to 20 hrs by broth microdilution method in presence of 120 uM carbonyl cyanide m-chlorophenyl-hydrazone
Method in brief: (§5)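 CLSI broth microdilution in Mueller-Hinton broth with CCCP added from a 10 mM DMSO stock to 120 μM final, alongside 2-fold serial antibiotic dilutions. Inoculum from starter cultures grown to OD600 0.5. MIC is the lowest concentration preventing growth after 16-20 h at 37°C. Triplicate.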

Pseudomonas aeruginosa [27] = experiment: Antimicrobial activity against ampG, ampGh1 deficient Pseudomonas aeruginosa PAK after 16 to 20 hrs by broth microdilution method in presence of 120 uM carbonyl cyanide m-chlorophenyl-hydrazone; method in brief: as §1
Pseudomonas aeruginosa [28] = experiment: Antimicrobial activity against ampD, ampDh2, ampDh3 and ampG deficient Pseudomonas aeruginosa PAO1 harboring pUCP24 conferring resistance to gentamycin after 16 to 20 hrs by broth microdilution method in presence of 120 uM carbonyl cyanide m-chlorophenyl-hydrazone; method in brief: as §1
Pseudomonas aeruginosa [29] = experiment: Antimicrobial activity against ampG, ampGh1 deficient Pseudomonas aeruginosa PAK after 16 to 20 hrs by broth microdilution method; method in brief: as §2
Pseudomonas aeruginosa [30] = experiment: Antimicrobial activity against ampD, ampDh2, ampDh3 and ampG deficient Pseudomonas aeruginosa PAO1 after 16 to 20 hrs by broth microdilution method; method in brief: as §2
Escherichia coli [31] = experiment: Antimicrobial activity against kanamycin resistant Escherichia coli SNO301-1 harboring pEC1C carrying ampC, ampR from Enterobacter cloacae after 16 to 20 hrs by broth microdilution method; method in brief: as §4
Pseudomonas aeruginosa [32] = experiment: Antimicrobial activity against ampG deficient Pseudomonas aeruginosa PAO1 after 16 to 20 hrs by broth microdilution method in presence of 120 uM carbonyl cyanide m-chlorophenyl-hydrazone; method in brief: as §1
Pseudomonas aeruginosa [33] = experiment: Antimicrobial activity against Pseudomonas aeruginosa PAO1 after 16 to 20 hrs by broth microdilution method in presence of 120 uM carbonyl cyanide m-chlorophenyl-hydrazone; method in brief: as §5
Pseudomonas aeruginosa [34] = experiment: Antimicrobial activity against ampG, ampGh1 deficient Pseudomonas aeruginosa PAO1 after 16 to 20 hrs by broth microdilution method; method in brief: as §2
Pseudomonas aeruginosa [35] = experiment: Antimicrobial activity against ampD, ampDh2, ampDh3 and ampGh1 deficient Pseudomonas aeruginosa PAO1 after 16 to 20 hrs by broth microdilution method; method in brief: as §2
Escherichia coli [36] = experiment: Antimicrobial activity against gentamycin resistant Escherichia coli SNO301-1 harboring pEC1C carrying ampC, ampR from Enterobacter cloacae after 16 to 20 hrs by broth microdilution method; method in brief: as §4
Pseudomonas aeruginosa [37] = experiment: Antimicrobial activity against ampG deficient Pseudomonas aeruginosa PAK after 16 to 20 hrs by broth microdilution method in presence of 120 uM carbonyl cyanide m-chlorophenyl-hydrazone; method in brief: as §1
Pseudomonas aeruginosa [38] = experiment: Antimicrobial activity against ampG deficient Pseudomonas aeruginosa PAO1 harboring pUCP24 conferring resistance to gentamycin after 16 to 20 hrs by broth microdilution method; method in brief: as §2

SMILES	MIC (Pseudomonas aeruginosa [3]) [µg/mL]	MIC (Pseudomonas aeruginosa [5]) [µg/mL]	MIC (Pseudomonas aeruginosa [6]) [µg/mL]	MIC (Pseudomonas aeruginosa [9]) [µg/mL]	MIC (Pseudomonas aeruginosa [10]) [µg/mL]	MIC (Pseudomonas aeruginosa [14]) [µg/mL]	MIC (Pseudomonas aeruginosa [15]) [µg/mL]	MIC (Pseudomonas aeruginosa [16]) [µg/mL]	MIC (Pseudomonas aeruginosa [17]) [µg/mL]	MIC (Pseudomonas aeruginosa [18]) [µg/mL]	MIC (Pseudomonas aeruginosa [22]) [µg/mL]	MIC (Pseudomonas aeruginosa [24]) [µg/mL]	MIC (Pseudomonas aeruginosa [25]) [µg/mL]	MIC (Pseudomonas aeruginosa [29]) [µg/mL]	MIC (Pseudomonas aeruginosa [30]) [µg/mL]	MIC (Pseudomonas aeruginosa [34]) [µg/mL]	MIC (Pseudomonas aeruginosa [35]) [µg/mL]	MIC (Pseudomonas aeruginosa [38]) [µg/mL]	also measured
CO/N=C(\C(=O)N[C@@H]1C(=O)N2C(C(=O)O)=C(COC(C)=O)CS[C@H]12)c1csc(N)n1 [CEFOTAXIME]	256 (≈ 562 µM)	8 (≈ 17.6 µM)	4 (≈ 8.78 µM)	512 (≈ 1120 µM)	512 (≈ 1120 µM)	4 (≈ 8.78 µM)	512 (≈ 1120 µM)	16 (≈ 35.1 µM)	8 (≈ 17.6 µM)	8 (≈ 17.6 µM)	8 (≈ 17.6 µM)	8 (≈ 17.6 µM)	16 (≈ 35.1 µM)	8 (≈ 17.6 µM)	4 (≈ 8.78 µM)	8 (≈ 17.6 µM)	256 (≈ 562 µM)	8 (≈ 17.6 µM)	MIC (Pseudomonas aeruginosa [1]): 64 µg/mL; MIC (Pseudomonas aeruginosa [2]): 4 µg/mL; MIC (Pseudomonas aeruginosa [4]): 128 µg/mL; MIC (Pseudomonas aeruginosa [7]): 256 µg/mL; MIC (Pseudomonas aeruginosa [8]): 4 µg/mL; MIC (Pseudomonas aeruginosa [11]): 8 µg/mL; MIC (Pseudomonas aeruginosa [12]): 64 µg/mL; MIC (Pseudomonas aeruginosa [13]): 8 µg/mL; MIC (Pseudomonas aeruginosa [19]): 64 µg/mL; MIC (Pseudomonas aeruginosa [20]): 4 µg/mL; MIC (Pseudomonas aeruginosa [21]): 4 µg/mL; MIC (Escherichia coli [23]): < 2 µg/mL; MIC (Pseudomonas aeruginosa [26]): 8 µg/mL; MIC (Pseudomonas aeruginosa [27]): 4 µg/mL; MIC (Pseudomonas aeruginosa [28]): 4 µg/mL; MIC (Escherichia coli [31]): 64 µg/mL (≈ 141 µM); MIC (Pseudomonas aeruginosa [32]): 4 µg/mL; MIC (Pseudomonas aeruginosa [33]): 8 µg/mL; MIC (Escherichia coli [36]): 32 µg/mL (≈ 70.3 µM); MIC (Pseudomonas aeruginosa [37]): 4 µg/mL
CC(C)(O/N=C(\C(=O)N[C@@H]1C(=O)N2C(C(=O)[O-])=C(C[n+]3ccccc3)CS[C@H]12)c1csc(N)n1)C(=O)O [CEFTAZIDIME]	16 (≈ 29.3 µM)	1 (≈ 1.83 µM)	1 (≈ 1.83 µM)	32 (≈ 58.5 µM)	32 (≈ 58.5 µM)	1 (≈ 1.83 µM)	32 (≈ 58.5 µM)	1 (≈ 1.83 µM)	1 (≈ 1.83 µM)	1 (≈ 1.83 µM)	1 (≈ 1.83 µM)	1 (≈ 1.83 µM)	1 (≈ 1.83 µM)	1 (≈ 1.83 µM)	1 (≈ 1.83 µM)	1 (≈ 1.83 µM)	32 (≈ 58.5 µM)	1 (≈ 1.83 µM)	
